Inhibition and IC50 data for 39 molecules are collected here from ChEMBL document CHEMBL1155016, “Locking the two ends of tetrapeptidic HTLV-I protease inhibitors inside the enzyme” (Bioorg Med Chem, 2008).

One may read the inhibition as the drop in the measured response relative to a control, in per cent. Low values mean a response near the control, high ones a response far below the control. Broadly, the IC50 is the point on the concentration scale where inhibition reaches its midpoint.

Test [1] deals with Protease (Human immunodeficiency virus 1) (UniProt Q9YQ12). Briefly: Inhibition of HIV1 protease at 50 nM.
Sequence of Protease (Human immunodeficiency virus 1) (Q9YQ12 as listed by the source): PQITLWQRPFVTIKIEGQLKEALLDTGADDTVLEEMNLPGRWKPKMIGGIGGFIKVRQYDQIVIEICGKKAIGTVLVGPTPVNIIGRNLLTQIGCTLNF
For the next test, the target named is Protease (Human T-cell leukemia virus type I, UniProt Q82134, L40I). As to the kind of experiment: Inhibition of HTLV1 protease L40I mutant. In short, it runs like this:
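HTLV-I protease carrying the L40I substitution, which blocks autolysis and stabilises the enzyme; run by the group's earlier reported protocol; potency given as IC50 in nM.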

SMILES strings stand for the structures. Starred links: 1 amine or outer side, 2 acyl side, 3 side chain; linkers in the order of their positions; H or OH if unused. Non-standard residues stand in square brackets, D forms with d. Residues, ends and D or L forms follow the SMILES beside them. X1 = O=C([C@@H](O)[C@H](Cc1ccccc1)N[*:1])[*:2]; Thz(5,5-Me2) = CC1(C)SCN[C@@H]1C(=O)O Some results are limits rather than exact numbers.

Sequence of Protease (Q82134 entry or part of it L40I): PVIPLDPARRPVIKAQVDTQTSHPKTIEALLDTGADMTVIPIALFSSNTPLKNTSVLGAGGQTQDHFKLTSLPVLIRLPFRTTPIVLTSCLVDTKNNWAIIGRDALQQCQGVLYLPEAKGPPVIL

`CC(C)(C)[C@H](NC(=O)[C@@H](NC(=O)C1CC1)c1ccccc1)C(=O)N[C@@H](Cc1ccccc1)[C@H](O)C(=O)N1CSC(C)(C)[C@H]1C(=O)NCC1CC1`: in test [1], the inhibition was above 98%. This molecule came in with a 50% inhibitory concentration (IC50) at Protease of 142 nM.

In turn, `CCCC(=O)N[C@H](C(=O)N[C@H](C(=O)N[C@@H](Cc1ccccc1)[C@H](O)C(=O)N1CSC(C)(C)[C@H]1C(=O)NC(C)C(C)(C)C)C(C)(C)C)c1ccccc1` (stereo partly drawn) registered an inhibition in test [1] above 98%. Further, on Protease, half-maximal inhibition (IC50) required 94 nM.

Regarding `CC(C)CC(=O)N[C@H](C(=O)N[C@H](C(=O)N[C@@H](Cc1ccccc1)[C@H](O)C(=O)N1CSC(C)(C)[C@H]1C(=O)NCC(C)(C)C)C(C)(C)C)c1ccccc1`, in test [1], the inhibition is above 98%. Further, the IC50 against Protease worked out at 82 nM.

Turning to `CC[C@H](C)[C@H](NC(C)=O)C(=O)N[C@H](C(=O)N[C@@H](Cc1ccccc1)[C@H](O)C(=O)N1CSC(C)(C)[C@H]1C(=O)N[C@H](C(=O)N[C@@H](CCSC)C(N)=O)[C@@H](C)CC)[C@@H](C)CC` (Ac-II[X1][Thz(5,5-Me2)]IM-NH2), in test [1], the inhibition is above 98%. Moreover, the IC50 against Protease was determined as 88 nM.

`CCC(=O)N[C@H](C(=O)N[C@H](C(=O)N[C@@H](Cc1ccccc1)[C@H](O)C(=O)N1CSC(C)(C)[C@H]1C(=O)NC(C)C(C)C)C(C)(C)C)c1ccccc1` (stereo partly drawn) showed an inhibition in test [1] above 98%. The same molecule displayed a half-maximal inhibitory concentration (IC50) against Protease of 129 nM.

`CC(=O)N[C@H](C(=O)N[C@H](C(=O)N[C@@H](Cc1ccccc1)[C@H](O)C(=O)N1CSC(C)(C)[C@H]1C(=O)NCC(C)C)C(C)(C)C)c1ccccc1` yielded an inhibition in test [1] above 98%. Moreover, at Protease, the IC50 was 107 nM.

In the case of `CCC(=O)N[C@H](C(=O)N[C@H](C(=O)N[C@@H](Cc1ccccc1)[C@H](O)C(=O)N1CSC(C)(C)[C@H]1C(=O)NCC(C)C)C(C)(C)C)c1ccccc1`, the inhibition in test [1] is above 98%. Also, on Protease, the IC50 stood at 105 nM.

In test [1], `CC(C)CCNC(=O)[C@H]1N(C(=O)[C@@H](O)[C@H](Cc2ccccc2)NC(=O)[C@@H](NC(=O)[C@@H](NC(=O)CC(C)C)c2ccccc2)C(C)(C)C)CSC1(C)C` had an inhibition above 98%. This molecule displayed an IC50 on Protease of 107 nM.

As to `CCCC(=O)N[C@H](C(=O)N[C@H](C(=O)N[C@@H](Cc1ccccc1)[C@H](O)C(=O)N1CSC(C)(C)[C@H]1C(=O)NC(C)C(C)C)C(C)(C)C)c1ccccc1` (stereo partly drawn), in test [1], the inhibition was above 98%. On Protease, this molecule yielded an IC50 of 659 nM.

In test [1], `CC(C)CNC(=O)[C@H]1N(C(=O)[C@@H](O)[C@H](Cc2ccccc2)NC(=O)[C@@H](NC(=O)[C@@H](NC(=O)C2CC2)c2ccccc2)C(C)(C)C)CSC1(C)C` returned an inhibition above 98%. This molecule also gave an IC50 against Protease of 97 nM.

`CC(=O)N[C@H](C(=O)N[C@H](C(=O)N[C@@H](Cc1ccccc1)[C@H](O)C(=O)N1CSC(C)(C)[C@H]1C(=O)NC(C)C(C)C)C(C)(C)C)c1ccccc1` (stereo partly drawn): the inhibition in test [1] was above 98%. The same molecule had an IC50 on Protease of 136 nM.

As to `CCCC(=O)N[C@H](C(=O)N[C@H](C(=O)N[C@@H](Cc1ccccc1)[C@H](O)C(=O)N1CSC(C)(C)[C@H]1C(=O)NCC1CC1)C(C)(C)C)c1ccccc1`, the inhibition in test [1] was above 98%. Further, it took 113 nM to reach half-maximal inhibition on Protease (IC50).

In test [1], `CC(C)C(C)NC(=O)[C@H]1N(C(=O)[C@@H](O)[C@H](Cc2ccccc2)NC(=O)[C@@H](NC(=O)[C@@H](NC(=O)C2CC2)c2ccccc2)C(C)(C)C)CSC1(C)C` (stereo partly drawn) had an inhibition above 98%. On Protease, this molecule gave a concentration for half-maximal inhibition (IC50) of 90 nM.

Consider `CC(C)C(C)NC(=O)[C@H]1N(C(=O)[C@@H](O)[C@H](Cc2ccccc2)NC(=O)[C@@H](NC(=O)[C@@H](N)c2ccccc2)C(C)(C)C)CSC1(C)C` (stereo partly drawn), for which the inhibition in test [1] was above 98%. Also, at Protease, the 50% inhibitory concentration (IC50) stood at 354 nM.

`CC(C)(C)CNC(=O)[C@H]1N(C(=O)[C@@H](O)[C@H](Cc2ccccc2)NC(=O)[C@@H](NC(=O)[C@@H](NC(=O)C(C)(C)C)c2ccccc2)C(C)(C)C)CSC1(C)C` came in with an inhibition in test [1] above 98%. For the same molecule, at Protease, half-maximal inhibition (IC50) required 97 nM.

In test [1], `CC(C)CNC(=O)[C@H]1N(C(=O)[C@@H](O)[C@H](Cc2ccccc2)NC(=O)[C@@H](NC(=O)[C@@H](N)c2ccccc2)C(C)(C)C)CSC1(C)C` had an inhibition above 98%. Further, at Protease, half-maximal inhibition (IC50) required 332 nM.

In turn, `CC(=O)N[C@H](C(=O)N[C@H](C(=O)N[C@@H](Cc1ccccc1)[C@H](O)C(=O)N1CSC(C)(C)[C@H]1C(=O)NCC(C)(C)C)C(C)(C)C)c1ccccc1` had an inhibition in test [1] above 98%. In addition, the IC50 against Protease is 113 nM.

For the molecule `CC(C)CC(=O)N[C@H](C(=O)N[C@H](C(=O)N[C@@H](Cc1ccccc1)[C@H](O)C(=O)N1CSC(C)(C)[C@H]1C(=O)NC(C)C(C)C)C(C)(C)C)c1ccccc1` (stereo partly drawn), the inhibition in test [1] is above 98%. For the same molecule, half-maximal inhibition against Protease (IC50) was put at 107 nM.

For the molecule `CC(=O)N[C@H](C(=O)N[C@H](C(=O)N[C@@H](Cc1ccccc1)[C@H](O)C(=O)N1CSC(C)(C)[C@H]1C(=O)NCC1CC1)C(C)(C)C)c1ccccc1`, in test [1], the inhibition was above 98%. Further, the IC50 on Protease is 146 nM.

`CCC(=O)N[C@H](C(=O)N[C@H](C(=O)N[C@@H](Cc1ccccc1)[C@H](O)C(=O)N1CSC(C)(C)[C@H]1C(=O)NCC(C)(C)C)C(C)(C)C)c1ccccc1`: the inhibition in test [1] was above 98%. This molecule also registered an IC50 on Protease of 98 nM.

`CCC(=O)N[C@H](C(=O)N[C@H](C(=O)N[C@@H](Cc1ccccc1)[C@H](O)C(=O)N1CSC(C)(C)[C@H]1C(=O)NCC1CC1)C(C)(C)C)c1ccccc1` displayed an inhibition in test [1] above 98%. In addition, half-maximal inhibition against Protease (IC50) was put at 145 nM.

`CC(C)CCNC(=O)[C@H]1N(C(=O)[C@@H](O)[C@H](Cc2ccccc2)NC(=O)[C@@H](NC(=O)[C@@H](N)c2ccccc2)C(C)(C)C)CSC1(C)C` displayed an inhibition in test [1] above 98%. Further, on Protease, the 50% inhibitory concentration (IC50) was 372 nM.

In turn, `CC(NC(=O)[C@H]1N(C(=O)[C@@H](O)[C@H](Cc2ccccc2)NC(=O)[C@@H](NC(=O)[C@@H](N)c2ccccc2)C(C)(C)C)CSC1(C)C)C(C)(C)C` (stereo partly drawn) gave an inhibition in test [1] above 98%. Further, at Protease, the IC50 came out at 156 nM.

`CC(C)CC(=O)N[C@H](C(=O)N[C@H](C(=O)N[C@@H](Cc1ccccc1)[C@H](O)C(=O)N1CSC(C)(C)[C@H]1C(=O)NCC1CC1)C(C)(C)C)c1ccccc1` displayed an inhibition in test [1] above 98%. On Protease, this molecule returned an IC50 of 132 nM.

In test [1], `CCC(=O)N[C@H](C(=O)N[C@H](C(=O)N[C@@H](Cc1ccccc1)[C@H](O)C(=O)N1CSC(C)(C)[C@H]1C(=O)NC(C)C(C)(C)C)C(C)(C)C)c1ccccc1` (stereo partly drawn) displayed an inhibition above 98%. This molecule also yielded an IC50 against Protease of 103 nM.

In test [1], `CC(=O)N[C@H](C(=O)N[C@H](C(=O)N[C@@H](Cc1ccccc1)[C@H](O)C(=O)N1CSC(C)(C)[C@H]1C(=O)NC(C)C(C)(C)C)C(C)(C)C)c1ccccc1` (stereo partly drawn) had an inhibition above 98%. The molecule further came in with a half-inhibitory concentration (IC50) against Protease of 106 nM.

For `C=CCCC(=O)N[C@H](C(=O)N[C@H](C(=O)N[C@@H](Cc1ccccc1)[C@H](O)C(=O)N1CSC(C)(C)[C@H]1C(=O)NC(C)C(C)C)C(C)(C)C)c1ccccc1` (stereo partly drawn), the inhibition in test [1] was above 98%. Also, the half-inhibitory concentration (IC50) on Protease came to 87 nM.

In test [1], `CC(C)C(=O)N[C@H](C(=O)N[C@H](C(=O)N[C@@H](Cc1ccccc1)[C@H](O)C(=O)N1CSC(C)(C)[C@H]1C(=O)NC(C)C(C)C)C(C)(C)C)c1ccccc1` (stereo partly drawn) came in with an inhibition above 98%. Besides, on Protease, half-maximal inhibition (IC50) required 122 nM.

In test [1], `CC(C)(C)CNC(=O)[C@H]1N(C(=O)[C@@H](O)[C@H](Cc2ccccc2)NC(=O)[C@@H](NC(=O)[C@@H](N)c2ccccc2)C(C)(C)C)CSC1(C)C` displayed an inhibition above 98%. This molecule had a half-maximal inhibitory concentration (IC50) against Protease of 180 nM.

As to `CC(C)C(=O)N[C@H](C(=O)N[C@H](C(=O)N[C@@H](Cc1ccccc1)[C@H](O)C(=O)N1CSC(C)(C)[C@H]1C(=O)NCC1CC1)C(C)(C)C)c1ccccc1`, the inhibition in test [1] was above 98%. This molecule also displayed an IC50 at Protease of 134 nM.

With `CCCC(=O)N[C@H](C(=O)N[C@H](C(=O)N[C@@H](Cc1ccccc1)[C@H](O)C(=O)N1CSC(C)(C)[C@H]1C(=O)NCC(C)(C)C)C(C)(C)C)c1ccccc1`, in test [1], the inhibition is above 98%. The molecule further showed a half-inhibitory concentration (IC50) at Protease of 74 nM.

`CC(NC(=O)[C@H]1N(C(=O)[C@@H](O)[C@H](Cc2ccccc2)NC(=O)[C@@H](NC(=O)[C@@H](NC(=O)C2CC2)c2ccccc2)C(C)(C)C)CSC1(C)C)C(C)(C)C` (stereo partly drawn) registered an inhibition in test [1] above 98%. Also, inhibition on Protease was half-maximal at 85 nM (IC50).

The molecule `CC(C)C(=O)N[C@H](C(=O)N[C@H](C(=O)N[C@@H](Cc1ccccc1)[C@H](O)C(=O)N1CSC(C)(C)[C@H]1C(=O)NC(C)C(C)(C)C)C(C)(C)C)c1ccccc1` (stereo partly drawn) yielded an inhibition in test [1] above 98%. Moreover, the IC50 against Protease worked out at 84 nM.

As to `CCCC(=O)N[C@H](C(=O)N[C@H](C(=O)N[C@@H](Cc1ccccc1)[C@H](O)C(=O)N1CSC(C)(C)[C@H]1C(=O)NCCC(C)C)C(C)(C)C)c1ccccc1`, the inhibition in test [1] was above 98%. For the same molecule, inhibition against Protease was half-maximal at 95 nM (IC50).

For the molecule `CC(NC(=O)[C@H]1N(C(=O)[C@@H](O)[C@H](Cc2ccccc2)NC(=O)[C@@H](NC(=O)[C@@H](NC(=O)C(C)(C)C)c2ccccc2)C(C)(C)C)CSC1(C)C)C(C)(C)C` (stereo partly drawn), the inhibition in test [1] is above 98%. The same molecule showed an IC50 at Protease of 97 nM.

In turn, `CCCC(=O)N[C@H](C(=O)N[C@H](C(=O)N[C@@H](Cc1ccccc1)[C@H](O)C(=O)N1CSC(C)(C)[C@H]1C(=O)NCC(C)C)C(C)(C)C)c1ccccc1` gave an inhibition in test [1] above 98%. The IC50 against Protease came to 104 nM.

For the molecule `CC(C)(C)CNC(=O)[C@H]1N(C(=O)[C@@H](O)[C@H](Cc2ccccc2)NC(=O)[C@@H](NC(=O)[C@@H](NC(=O)C2CC2)c2ccccc2)C(C)(C)C)CSC1(C)C`, the inhibition in test [1] is above 98%. The half-inhibitory concentration (IC50) at Protease turned out to be 86 nM.

As for `CC(C)CNC(=O)[C@H]1N(C(=O)[C@@H](O)[C@H](Cc2ccccc2)NC(=O)[C@@H](NC(=O)[C@@H](NC(=O)C(C)(C)C)c2ccccc2)C(C)(C)C)CSC1(C)C`, the inhibition in test [1] was above 98%. The same molecule registered an IC50 on Protease of 83 nM.

With `CSCC[C@H](NC(=O)[C@@H](NC(=O)[C@@H]1CCCN1C(=O)[C@@H](O)[C@H](Cc1ccccc1)NC(=O)[C@@H](NC(=O)[C@H](CCC(N)=O)NC(=O)[C@@H]1CCCN1)C(C)C)C(C)C)C(=O)N[C@@H](Cc1cnc[nH]1)C(=O)O`, the inhibition in test [1] is above 98%. The same molecule came in with an IC50 on Protease of 159 nM.
